Screens as filed in PubChem BioAssay.
Mot1-301 SUMO: blocks SUMOylation pathway, rescuing yeast Mot1-301 growth. S. cerevisiae Mot1-301 growth rescue, ATP luminescence, 38.5C; percent above DMSO median, 100 means doubled. growth rescue, % at 18.8 µM. 320,000 tested, 1% active. AID 2716;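 active = every valid replicate shows activation above 250% relative to neutral control wells; inactive = the rest, any valid replicate at or below 250%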;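 note: OY570 slx delta 5 strain wells were the positive control but not used for scaling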
FID counter: displaces DNA intercalator in HCV helicase counter-screen; DNA fluorescent intercalator displacement, fluorescence; inhibition, % at 7.9 µM; 290,000 tested, 0.17% active; AID 1845; in the data active = inhibition above about 37%;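 note: 0% = vehicle and 100% = reference compound; higher means more ethidium bromide displaced from hairpin DNA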
VIM-2 inh: blocks Pseudomonas aeruginosa VIM-2 metallo-beta-lactamase; purified VIM-2, nitrocefin hydrolysis, epi-absorbance fluorescence; inhibition, % at 5.6 µM; 290,000 tested, 0.89% active;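 active = inhibition above the mean of all tested compounds plus 3 SD, cutoff set per screening run, cut at about 7.5% in these data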;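 note: red hydrolysis product quenches plate fluorescence so inhibitors raise well fluorescence; 0% = enzyme with DMSO and 100% = DMSO without enzyme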
IMP-1 inhibitor: inhibitors of Pseudomonas aeruginosa IMP-1 metallo-beta-lactamase; purified IMP-1, nitrocefin hydrolysis, epi-absorbance fluorescence; inhibition, % at 5.6 µM; 290,000 tested, 0.45% active; AID 1556;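 active = inhibition above the mean plus 3 SD of all compounds in the same screening run, cut at about 4.5% in these data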;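 note: 0% = IMP-1 with DMSO and 100% = DMSO wells lacking enzyme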
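Material – recombinant IMP-1 enzyme, purified · Amount – IMP-1 0.2 nM before substrate addition · Medium – HEPES buffer pH 7.1 with ZnSO4 and Brij 35 · Timing – 25 °C, 15 min preincubation, 25 min reaction · Measured by – plate fluorescence quenching by hydrolysis product, ex 480/em 530 nm · Read-out – percent enzyme inhibition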
NALP1 yeast inh: NALP1 inhibition. inhibition, % at 10 µM. S. cerevisiae NALP1/ASC/caspase-1 growth, X-gal OD620, 72 h. 280,000 tested, 0.61% active; in the data active = inhibition mostly above about 24%, no sharp cut-off; inactive = mostly below about 32%
SUMO HTRF inh: blocks human SUMOylation mediated by UBC9; P63279; HTRF SUMOylation assay, SAE1/SAE2 + UBC9, in vitro; inhibition, % at 35 µM; 290,000 tested, 0.36% active; in the data active = inhibition above about 50%, passing the limit was not always enough
Target sequence (P63279 whole entry, looked up): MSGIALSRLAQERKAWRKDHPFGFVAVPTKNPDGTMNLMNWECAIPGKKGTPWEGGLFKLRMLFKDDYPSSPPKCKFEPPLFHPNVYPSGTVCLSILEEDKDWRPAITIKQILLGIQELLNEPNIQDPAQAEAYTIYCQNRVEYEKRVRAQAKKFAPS
Starred values were filed as active, the others as inactive. Hits are enriched below; roughly 2.9% of the tested compounds scored in any of these assays.

How did COCc1cc(CN2CCN(Cc3ccsc3)C(CCO)C2)ccc1OC (stereo not drawn) do in these assays?
Mot1-301 SUMO: 0; FID counter: 6; VIM-2 inh: -4; IMP-1 inhibitor: -1; NALP1 yeast inh: 10; SUMO HTRF inh: 15

Results for Cc1nc2ccccc2c2oc(C(=O)N3CC(C)CC(C)C3)cc12 (stereo not drawn) ?
Mot1-301 SUMO: 26; FID counter: -29; VIM-2 inh: 9.8*; IMP-1 inhibitor: 0; NALP1 yeast inh: 12; SUMO HTRF inh: 6

Results for COc1ccc(-n2c(SCC(=O)Nc3ccccc3)nc(O)cc2=O)cc1 ?
Mot1-301 SUMO: -17; FID counter: -23; VIM-2 inh: -3; IMP-1 inhibitor: -3; SUMO HTRF inh: 1

Results for Cc1cc(-c2nnc(CCC(=O)NC(Cc3ccccc3)c3ccccc3)o2)no1 (stereo not drawn) ?
Mot1-301 SUMO: 1; FID counter: -14; VIM-2 inh: -1; IMP-1 inhibitor: -1; NALP1 yeast inh: 2; SUMO HTRF inh: -10

Results for Cc1ccc2nc3c(cc(C(=O)NC4CCCC4)c(=N)n3C3CCCCC3)c(=O)n2c1 ?
Mot1-301 SUMO: 271; FID counter: -5; VIM-2 inh: 12*; IMP-1 inhibitor: -1; NALP1 yeast inh: -2; SUMO HTRF inh: 2

Results for O=C(CCC(=O)N1CCN(Cc2ccccc2)CC1)Nc1nnc(C2CCCCC2)s1 ?
Mot1-301 SUMO: 169; FID counter: -30; VIM-2 inh: -1; IMP-1 inhibitor: -1; NALP1 yeast inh: 11; SUMO HTRF inh: -8

How did COc1ccc(Cn2c(=O)c3cccnc3n(Cc3ccc([N+](=O)[O-])cc3)c2=O)cc1 do in these assays?
Mot1-301 SUMO: 4; FID counter: 5; VIM-2 inh: -2; IMP-1 inhibitor: 1; NALP1 yeast inh: 32*; SUMO HTRF inh: 23

What do the screens show for `COc1cccc(C(=O)NC2CC3CCCC(C2)N3CC(=O)Nc2ccccc2)c1` (stereo not drawn)?
Mot1-301 SUMO: -11; FID counter: 16; VIM-2 inh: -1; IMP-1 inhibitor: 28*; NALP1 yeast inh: 9; SUMO HTRF inh: 16

Results for Cc1ccccc1OCC(O)CNC1CCC(NCC(O)COc2ccccc2C)CC1 (stereo not drawn) ?
Mot1-301 SUMO: 91; FID counter: 29; VIM-2 inh: -3; IMP-1 inhibitor: -1; NALP1 yeast inh: 9; SUMO HTRF inh: -7

Results for O=C(O)/C(=C\c1cccc([N+](=O)[O-])c1)c1ccc(S(=O)(=O)N2CCCCC2)s1 ?
Mot1-301 SUMO: 9; FID counter: -16; VIM-2 inh: -3; IMP-1 inhibitor: -1; NALP1 yeast inh: 23*; SUMO HTRF inh: 23

Results for COc1ccc2ccccc2c1/C=N/N1C(=O)CSC1=S ?
Mot1-301 SUMO: -15; FID counter: -13; VIM-2 inh: 0; IMP-1 inhibitor: 22*; NALP1 yeast inh: -8; SUMO HTRF inh: 6

How did CCN1CCN(S(=O)(=O)c2cc(C(=O)O)ccc2Cl)CC1 do in these assays?
Mot1-301 SUMO: 1; FID counter: 0; VIM-2 inh: -2; IMP-1 inhibitor: -3; NALP1 yeast inh: -10; SUMO HTRF inh: -3

How did COc1ccccc1CC(=O)N1CCN(c2ccccn2)CC1 do in these assays?
Mot1-301 SUMO: -1; FID counter: -10; VIM-2 inh: -1; IMP-1 inhibitor: 5.9*; NALP1 yeast inh: 3; SUMO HTRF inh: 8

What do the screens show for `S=c1[nH]nc(-c2ccc(Cl)cc2)n1Cc1ccccc1`?
Mot1-301 SUMO: 172; FID counter: -22; VIM-2 inh: -2; IMP-1 inhibitor: -3; NALP1 yeast inh: -4; SUMO HTRF inh: 21

How did COc1ccc(/C(C)=N/NC(=O)c2nnn(-c3nonc3N)c2-c2cccs2)cc1 do in these assays?
Mot1-301 SUMO: -4; FID counter: -20; VIM-2 inh: -1; IMP-1 inhibitor: -3; NALP1 yeast inh: 20; SUMO HTRF inh: 30

How did CCc1ccc(NC(=O)C(CC)Sc2nc3cc4c(cc3c(=O)n2Cc2ccco2)OCO4)cc1 (stereo not drawn) do in these assays?
FID counter: 4; VIM-2 inh: -1; IMP-1 inhibitor: -2; NALP1 yeast inh: 15; SUMO HTRF inh: 54*

Results for CN(C)c1ccc(N2C(=O)CC(Sc3ccccc3C(=O)O)C2=O)cc1 (stereo not drawn) ?
Mot1-301 SUMO: -38; FID counter: -4; VIM-2 inh: -1; IMP-1 inhibitor: -5; NALP1 yeast inh: 52*; SUMO HTRF inh: 0

What do the screens show for `CN(C)CCNC=C(C(=O)Nc1ccc(Cl)cc1Cl)C(=O)Nc1ccc(Cl)cc1Cl`?
Mot1-301 SUMO: 63; FID counter: -7; VIM-2 inh: -3; IMP-1 inhibitor: -3; NALP1 yeast inh: 80*; SUMO HTRF inh: 17

What do the screens show for `O=C1CC(N2CCC(c3nc4ccccc4[nH]3)CC2)C(=O)N1c1ccccc1F` (stereo not drawn)?
Mot1-301 SUMO: 24; FID counter: -9; VIM-2 inh: -4; IMP-1 inhibitor: -4; NALP1 yeast inh: 32*; SUMO HTRF inh: 4

What do the screens show for `O=C(CCCn1c(=O)c2cccn2c2cccnc21)N1CCN(c2ccccc2F)CC1`?
Mot1-301 SUMO: -2; FID counter: -11; VIM-2 inh: 1; IMP-1 inhibitor: -1; NALP1 yeast inh: 13

Results for COc1cccc(NC(=O)CN(C)CC(=O)Nc2ccc(C)cc2Cl)c1 ?
Mot1-301 SUMO: 0; FID counter: -10; VIM-2 inh: -3; IMP-1 inhibitor: -4; NALP1 yeast inh: 9; SUMO HTRF inh: 19

Results for COc1ccc(SC[C@H](Cc2ccccc2)N2CCN(C)CCC2=O)cc1 ?
Mot1-301 SUMO: 162; NALP1 yeast inh: -6; SUMO HTRF inh: 5

Results for O=C(CSc1nnc(NC(=O)c2cccc(F)c2)s1)NC1CC1 ?
Mot1-301 SUMO: -8; FID counter: -4; VIM-2 inh: -1; IMP-1 inhibitor: -1; NALP1 yeast inh: 14; SUMO HTRF inh: 1

Results for COc1ccc(C(=O)C2CCN(C(=S)Nc3ccc(F)cc3)CC2)cc1 ?
Mot1-301 SUMO: 3; FID counter: -10; VIM-2 inh: -2; IMP-1 inhibitor: -4; NALP1 yeast inh: 3; SUMO HTRF inh: 11
